From ChEMBL document CHEMBL1125076, “In vivo intracerebral microdialysis studies in rats of MPP+ analogues and related charged species” (1990)

How the values were obtained:
Format in all cases: functional
Rattus norvegicus [1] = species: Rattus norvegicus; test: Percentage of basal lactate efflux before starting the drug perfusion (1 min) with average basal level 689+/-103 pmol/min
Rattus norvegicus [2] = species: Rattus norvegicus; test: Percentage of basal lactate efflux before starting the drug perfusion (15 min) with average basal level 689+/-103 pmol/min
Outline: (§1)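 Rat striatal microdialysis via U-shaped cellulose-membrane cannula, Ringer perfusion. Once lactate efflux stabilized, test compound perfused as 10 mM solution in Ringer for 15–150 min. Dialysate mixed on-line with lactate dehydrogenase (5 mg/mL) and 0.5 mM NAD+ in carbonate buffer pH 9.5. NADH formed was separated by C18 HPLC (0.05 M phosphate, pH 6.8) and detected electrochemically at 650 mV. Samples injected every 5 min. Change expressed as % of basal. At least duplicate experiments.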

Rattus norvegicus [3] = species: Rattus norvegicus; test: (§2) Percentage of basal lactate efflux before starting the drug perfusion (150 min) with average basal level 689+/-103 pmol/min; outline: as §1
Rattus norvegicus [4] = species: Rattus norvegicus; test: as §2; remark: listed apart in the source

SMILES	Basal (Rattus norvegicus [1]) [%]	Basal (Rattus norvegicus [2]) [%]	also measured
Cc1ccc(-[n+]2ccc(C)cc2)cc1	180	230	
Cc1ccccc1-c1cc[n+](C)cc1	155		
C[n+]1ccc(-c2ccccc2)nc1		102	
C[n+]1ccccc1-c1ccccc1		160	
C[n+]1cccc2ccccc21		190	Basal (Rattus norvegicus [3]): 200%
c1ccc2c(c1)CCNC2 [1,2,3,4-TETRAHYDROISOQUINOLINE]			Basal (Rattus norvegicus [4]): 98%
C[n+]1ccc(C(C)(C)C)cc1		106	
C[n+]1cccc(-c2ccccc2)c1		240	
Cc1cc(-c2ccccc2)cc[n+]1C	200		
C[n+]1ccc(-c2ccccc2)cc1	210	280	
